Assay results from ChEMBL document CHEMBL4411272, “Design, synthesis and biological evaluation of AZD9291 derivatives as selective and potent EGFRL858R/T790M inhibitors” (Eur J Med Chem, 2019).

Tests used:
[1] = target: Epidermal growth factor receptor (Homo sapiens, UniProt P00533); experiment: Inhibition of wild-type EGFR (unknown origin) using substrate-biotin by ELISA-based mobility shift assay
[2] = target: Epidermal growth factor receptor (Homo sapiens, UniProt P00533, L858R/T790M); experiment: Inhibition of EGFR T790M/L858R double mutant (unknown origin) using substrate-biotin by ELISA-based mobility shift assay
Chain of Epidermal growth factor receptor (Homo sapiens, UniProt P00533, L858R/T790M) (P00533 25-1210 T790M/L858R limits assumed): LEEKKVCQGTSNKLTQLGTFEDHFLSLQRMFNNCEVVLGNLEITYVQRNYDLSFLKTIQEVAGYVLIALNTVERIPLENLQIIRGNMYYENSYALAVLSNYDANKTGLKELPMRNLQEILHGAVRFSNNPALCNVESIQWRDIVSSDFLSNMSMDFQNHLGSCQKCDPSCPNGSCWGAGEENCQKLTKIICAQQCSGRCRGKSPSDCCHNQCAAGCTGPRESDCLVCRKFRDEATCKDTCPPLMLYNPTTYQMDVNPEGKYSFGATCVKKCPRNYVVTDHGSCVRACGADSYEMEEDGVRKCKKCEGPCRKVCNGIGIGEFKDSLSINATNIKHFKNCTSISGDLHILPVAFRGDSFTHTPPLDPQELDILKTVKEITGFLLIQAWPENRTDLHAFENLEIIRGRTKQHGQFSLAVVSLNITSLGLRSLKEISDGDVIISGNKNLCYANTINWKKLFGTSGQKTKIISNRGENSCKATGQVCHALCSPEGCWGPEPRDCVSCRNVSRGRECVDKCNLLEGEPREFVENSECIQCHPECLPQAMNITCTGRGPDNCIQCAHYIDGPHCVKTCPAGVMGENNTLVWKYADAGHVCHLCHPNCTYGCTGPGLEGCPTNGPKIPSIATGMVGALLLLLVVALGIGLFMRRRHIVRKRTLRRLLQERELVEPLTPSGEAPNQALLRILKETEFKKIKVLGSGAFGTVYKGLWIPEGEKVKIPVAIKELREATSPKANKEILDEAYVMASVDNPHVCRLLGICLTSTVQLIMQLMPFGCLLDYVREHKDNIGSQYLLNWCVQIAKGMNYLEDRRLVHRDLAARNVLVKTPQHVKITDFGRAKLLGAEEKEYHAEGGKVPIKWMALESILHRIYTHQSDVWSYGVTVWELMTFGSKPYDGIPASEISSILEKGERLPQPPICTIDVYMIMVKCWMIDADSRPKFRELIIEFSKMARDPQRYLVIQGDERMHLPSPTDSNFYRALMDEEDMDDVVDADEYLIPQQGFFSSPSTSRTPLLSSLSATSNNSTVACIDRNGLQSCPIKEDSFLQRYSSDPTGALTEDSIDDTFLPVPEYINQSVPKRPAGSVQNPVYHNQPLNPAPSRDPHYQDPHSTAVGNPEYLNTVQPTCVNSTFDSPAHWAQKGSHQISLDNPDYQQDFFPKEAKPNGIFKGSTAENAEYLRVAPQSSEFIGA

NCI-H1975 = experiment: Antiproliferative activity against human NCI-H1975 cells after 72 hrs by MTT assay; type: functional, cell-based; conditions: NCI-H1975, 72 h
In short: (§1)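 MTT assay; cells grown as monolayers in DMEM or RPMI1640 with 10% FBS at 37 °C, 5% CO2 for 24 h, then compound added for 72 h. MTT at 5 μg/mL for 4 h at 37 °C, formazan dissolved in DMSO, absorbance read at 492 nm with 630 nm reference. Each compound tested three times per line; IC50 from averaged determinations.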

A549 = experiment: Antiproliferative activity against human A549 cells after 72 hrs by MTT assay; type: functional, cell-based; conditions: A549, 72 h; in short: as §1
HepG2 = experiment: Antiproliferative activity against human HepG2 cells after 72 hrs by MTT assay; type: functional, cell-based; conditions: HepG2, 72 h
In short: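 MTT assay; cells grown as monolayers in DMEM or RPMI1640 with 10% FBS at 37 °C, 5% CO2 for 24 h, then compound added for 72 h. Each compound tested three times per line; IC50 from averaged determinations.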

Homo sapiens = species: Homo sapiens; experiment: Selectivity ratio of IC50 for wild-type EGFR (unknown origin) to IC50 for EGFR T790M/L858R double mutant (unknown origin)

Chain of Epidermal growth factor receptor (Homo sapiens, UniProt P00533) (P00533 whole entry): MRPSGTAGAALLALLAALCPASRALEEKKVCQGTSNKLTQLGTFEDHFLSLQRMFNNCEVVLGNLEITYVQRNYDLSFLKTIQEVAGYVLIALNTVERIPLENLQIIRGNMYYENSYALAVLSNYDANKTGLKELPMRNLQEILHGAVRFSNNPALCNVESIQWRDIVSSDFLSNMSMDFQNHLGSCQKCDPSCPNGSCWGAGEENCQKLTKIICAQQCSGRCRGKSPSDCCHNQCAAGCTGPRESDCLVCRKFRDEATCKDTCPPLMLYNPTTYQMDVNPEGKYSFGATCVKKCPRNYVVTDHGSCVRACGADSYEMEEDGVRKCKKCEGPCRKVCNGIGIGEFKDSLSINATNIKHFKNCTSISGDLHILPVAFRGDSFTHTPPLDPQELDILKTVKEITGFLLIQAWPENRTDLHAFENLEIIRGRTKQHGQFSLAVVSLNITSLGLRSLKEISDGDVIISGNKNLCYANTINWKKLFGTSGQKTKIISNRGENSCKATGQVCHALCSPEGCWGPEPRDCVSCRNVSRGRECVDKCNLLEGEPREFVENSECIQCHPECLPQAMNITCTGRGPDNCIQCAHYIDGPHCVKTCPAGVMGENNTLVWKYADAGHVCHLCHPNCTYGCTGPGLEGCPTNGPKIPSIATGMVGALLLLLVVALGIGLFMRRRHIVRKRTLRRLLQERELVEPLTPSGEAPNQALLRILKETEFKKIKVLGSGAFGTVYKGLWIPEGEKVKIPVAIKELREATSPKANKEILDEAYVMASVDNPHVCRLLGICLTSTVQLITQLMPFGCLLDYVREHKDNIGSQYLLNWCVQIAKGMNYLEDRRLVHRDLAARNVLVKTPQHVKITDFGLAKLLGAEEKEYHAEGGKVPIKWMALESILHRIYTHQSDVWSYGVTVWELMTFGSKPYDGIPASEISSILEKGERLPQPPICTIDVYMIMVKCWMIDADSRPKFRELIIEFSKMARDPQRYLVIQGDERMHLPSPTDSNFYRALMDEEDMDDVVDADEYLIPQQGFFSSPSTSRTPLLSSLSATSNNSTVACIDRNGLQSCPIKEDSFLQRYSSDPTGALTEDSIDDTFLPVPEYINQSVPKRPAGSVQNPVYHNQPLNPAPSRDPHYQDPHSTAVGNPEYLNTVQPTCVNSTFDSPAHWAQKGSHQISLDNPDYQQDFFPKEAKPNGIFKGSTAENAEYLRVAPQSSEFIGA

| Structure (SMILES) | IC50 [1] [nM] | IC50 [2] [nM] | IC50 (NCI-H1975) [nM] | IC50 (A549) [nM] | IC50 (HepG2) [nM] | Ratio IC50 (Homo sapiens) |
| --- | --- | --- | --- | --- | --- | --- |
| COc1cc(N(C)CCN(C)C)c(NC(=O)C(Cl)=C(Cl)Cl)cc1Nc1nccc(-c2cn(C)c3ccccc23)n1 | > 2000 | > 2000 | > 50000 | > 50000 | > 50000 | – |
| CC/C=C\C(=O)Nc1cc(Nc2nc(C)cc(-c3cn(C)c4ccccc34)n2)c(OC)cc1N(C)CCN(C)C | 1260 | 18 | 1990 | 1080 | 2050 | 69.7 |
| CCC/C=C\C(=O)Nc1cc(Nc2ncc(C#N)c(-c3cn(C)c4ccc(F)cc34)n2)c(OC)cc1N(C)CCN(C)C | 1060 | 201 | 2420 | 741 | 2010 | 5.3 |
| COc1cc(N(C)CCN(C)C)c(NC(=O)/C=C\C(C)C)cc1Nc1nc(C)cc(-c2cn(C)c3ccc(F)cc23)n1 | > 2000 | 892 | 8520 | 9080 | 14000 | – |
| C=C(Cl)C(=O)Nc1cc(Nc2ncc(C#N)c(-c3cn(C)c4ccccc34)n2)c(OC)cc1N(C)CCN(C)C | 137 | 20 | 1620 | 133 | 115 | 6.9 |
| COc1cc(N(C)CCN(C)C)c(NC(=O)C=C(C)C)cc1Nc1nccc(-c2cn(C)c3ccccc23)n1 | 1280 | 209 | 5610 | 4100 | 5660 | 6.1 |
| C=C(Cl)C(=O)Nc1cc(Nc2nccc(-c3cn(C)c4ccccc34)n2)c(OC)cc1N(C)CCN(C)C | 257 | 33 | 1290 | 7520 | 1390 | 7.8 |
| CCC/C=C\C(=O)Nc1cc(Nc2nc(C)cc(-c3cn(C)c4ccc(F)cc34)n2)c(OC)cc1N(C)CCN(C)C | > 2000 | 923 | 12200 | 13300 | 12100 | – |
| C=CC(=O)Nc1cc(Nc2nccc(-c3cn(C)c4ccccc34)n2)c(OC)cc1N(C)CCN(C)C [OSIMERTINIB] | – | – | […] | 615 | – | – |
| CC/C=C\C(=O)Nc1cc(Nc2nccc(-c3cn(C)c4ccccc34)n2)c(OC)cc1N(C)CCN(C)C | 1280 | 177 | 3860 | 1530 | 6670 | 7.2 |
| COc1cc(N(C)CCN(C)C)c(NC(=O)/C=C\C(C)C)cc1Nc1ncc(C#N)c(-c2cn(C)c3ccc(F)cc23)n1 | 415 | 360 | 1130 | 185 | 2840 | 1.2 |
| CC/C=C\C(=O)Nc1cc(Nc2ncc(C#N)c(-c3cn(C)c4ccccc34)n2)c(OC)cc1N(C)CCN(C)C | 387 | 16 | 1150 | 162 | 1360 | 24.2 |
| C=CC(=O)Nc1cc(Nc2nccc(-c3cn(C)c4ccc(F)cc34)n2)c(OC)cc1N(C)CCN(C)C | 8.7 | 0.07 | 254 | 329 | 429 | 124 |
| CCC/C=C\C(=O)Nc1cc(Nc2nccc(-c3cn(C)c4ccccc34)n2)c(OC)cc1N(C)CCN(C)C | 1500 | 203 | 1220 | 808 | 431 | 7.4 |
| COc1cc(N(C)CCN(C)C)c(NC(=O)/C=C\C(C)C)cc1Nc1nc(C)cc(-c2cn(C)c3ccccc23)n1 | > 2000 | 38 | 1230 | 1070 | 3550 | – |
| CC/C=C\C(=O)Nc1cc(Nc2nc(C)cc(-c3cn(C)c4ccc(F)cc34)n2)c(OC)cc1N(C)CCN(C)C | > 2000 | 998 | 10400 | 9150 | 11000 | – |
| COc1cc(N(C)CCN(C)C)c(NC(=O)/C=C\C(C)C)cc1Nc1nccc(-c2cn(C)c3ccccc23)n1 | > 2000 | 397 | 1820 | 612 | 4390 | – |
| CCC/C=C\C(=O)Nc1cc(Nc2nccc(-c3cn(C)c4ccc(F)cc34)n2)c(OC)cc1N(C)CCN(C)C | 12 | 7.5 | 2730 | 1030 | 3400 | 1.6 |
| CC/C=C\C(=O)Nc1cc(Nc2ncc(C#N)c(-c3cn(C)c4ccc(F)cc34)n2)c(OC)cc1N(C)CCN(C)C | > 2000 | > 2000 | 10200 | 4720 | 5880 | – |
| CCC/C=C\C(=O)Nc1cc(Nc2ncc(C#N)c(-c3cn(C)c4ccccc34)n2)c(OC)cc1N(C)CCN(C)C | 377 | 37 | 823 | 166 | 1680 | 10.2 |
| C=C(Cl)C(=O)Nc1cc(Nc2nc(C)cc(-c3cn(C)c4ccccc34)n2)c(OC)cc1N(C)CCN(C)C | 83 | 10 | 2230 | 1730 | 3640 | 8.3 |
| C=CC(=O)Nc1cc(Nc2nc(C)cc(-c3cn(C)c4ccc(F)cc34)n2)c(OC)cc1N(C)CCN(C)C | 1090 | 591 | 3830 | 1490 | 4280 | 1.9 |
| COc1cc(N(C)CCN(C)C)c(NC(=O)/C=C\C(C)C)cc1Nc1nccc(-c2cn(C)c3ccc(F)cc23)n1 | 977 | > 2000 | 7360 | 6140 | 3920 | – |
| C=C(F)C(=O)Nc1cc(Nc2nccc(-c3cn(C)c4ccccc34)n2)c(OC)cc1N(C)CCN(C)C | 65 | 6 | 4230 | 2460 | 3790 | 10.8 |
| C=CC(=O)Nc1cc(Nc2nc(C)cc(-c3cn(C)c4ccccc34)n2)c(OC)cc1N(C)CCN(C)C | 1340 | 93 | 4810 | 2910 | 12600 | 14.5 |
| C/C=C\C(=O)Nc1cc(Nc2nccc(-c3cn(C)c4ccccc34)n2)c(OC)cc1N(C)CCN(C)C | 395 | 52 | 4540 | 660 | 6930 | 7.6 |
| C=CC(=O)Nc1cc(Nc2ncc(C#N)c(-c3cn(C)c4ccccc34)n2)c(OC)cc1N(C)CCN(C)C | 311 | 25 | 1190 | 308 | 768 | 12.4 |
| CC/C=C\C(=O)Nc1cc(Nc2nccc(-c3cn(C)c4ccc(F)cc34)n2)c(OC)cc1N(C)CCN(C)C | 684 | 388 | 2600 | 3600 | 5280 | 1.8 |
| C=CC(=O)Nc1cc(Nc2ncc(C#N)c(-c3cn(C)c4ccc(F)cc34)n2)c(OC)cc1N(C)CCN(C)C | > 2000 | > 2000 | 11400 | 9700 | 17500 | – |
| COc1cc(N(C)CCN(C)C)c(NC(=O)/C=C\C(C)C)cc1Nc1ncc(C#N)c(-c2cn(C)c3ccccc23)n1 | 985 | 219 | 1110 | 1100 | 1810 | 4.5 |
